System: HEK-293T
Assay: Multiplex assay against HEK293T
Format: toxicity, cell-based
Conditions: human
How it was run: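 Cells stained live at seeding with Hoechst33342, BioTracker Green Microtubule Cytoskeleton Dye, MitoTracker Red and Annexin V Alexa Fluor 680 were imaged on a CQ1 microscope at 37°C and 5% CO2 after compound addition. Their classification by CellPathfinder machine-learning gating ran from Hoechst high-intensity objects versus normal cells, to healthy, pyknosed or fragmented nuclei among normal cells, to mitotic or apoptotic among pyknosed cells. Tubulin, mitochondrial-mass and membrane-permeability phenotypes are per cents of healthy-nucleus cells.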

[1] = 12 h, 1 µM, compound concentration 1 uM, replicate 1
[2] = 12 h, 1 µM, compound concentration 1 uM, replicate 2
[3] = 12 h, 10 µM, compound concentration 10 uM, replicate 1
[4] = 12 h, 10 µM, compound concentration 10 uM, replicate 2
[5] = 24 h, 1 µM, compound concentration 1 uM, replicate 1
[6] = 24 h, 1 µM, compound concentration 1 uM, replicate 2
[7] = 24 h, 10 µM, compound concentration 10 uM, replicate 1
[8] = 24 h, 10 µM, compound concentration 10 uM, replicate 2
[9] = 48 h, 1 µM, compound concentration 1 uM, replicate 1
[10] = 48 h, 1 µM, compound concentration 1 uM, replicate 2
[11] = 48 h, 10 µM, compound concentration 10 uM, replicate 1
[12] = 48 h, 10 µM, compound concentration 10 uM, replicate 2

## COC[C@@H](c1ccc(C(F)(F)F)cc1)N1CCN(C2(C)CCN(C(=O)c3c(C)ncnc3C)CC2)C[C@@H]1C.O=C(O)/C=C\C(=O)O [VICRIVIROC MALEATE]
[1]
  Population Apoptotic (%): 46%
  Population Fragmented Nuclei (%): 7%
  Population Healthy Nuclei (%): 80%
  Population Hoechst High Intensity Objects (%): 9%
  Population Membrane Permeable-Phenotype (%): 0%
  Population Mitochondria Different-Phenotype (%): 47%
  Population Mitotic Cells (%): 53%
  Population Normal (%): 90%
  Population Pyknosed Nuclei (%): 12%
  Population Tubulin-Different-Phenotype (%): 27%
  Total Cell Count: 406
[2]
  Population Apoptotic (%): 45%
  Population Hoechst High Intensity Objects (%): 5%
  Population Mitochondria Different-Phenotype (%): 51%
  Population Mitotic Cells (%): 54%
  Population Normal (%): 94%
  Population Pyknosed Nuclei (%): 11%
  Population Tubulin-Different-Phenotype (%): 17%
  Total Cell Count: 387
[3]
  Population Apoptotic (%): 44%
  Population Fragmented Nuclei (%): 6%
  Population Healthy Nuclei (%): 75%
  Population Hoechst High Intensity Objects (%): 8%
  Population Membrane Permeable-Phenotype (%): 0%
  Population Mitochondria Different-Phenotype (%): 63%
  Population Mitotic Cells (%): 55%
  Population Normal (%): 91%
  Population Pyknosed Nuclei (%): 18%
  Population Tubulin-Different-Phenotype (%): 57%
  Total Cell Count: 315
[4]
  Population Apoptotic (%): 62%
  Population Fragmented Nuclei (%): 5%
  Population Healthy Nuclei (%): 72%
  Population Hoechst High Intensity Objects (%): 16%
  Population Mitochondria Different-Phenotype (%): 78%
  Population Mitotic Cells (%): 37%
  Population Normal (%): 83%
  Population Pyknosed Nuclei (%): 21%
  Population Tubulin-Different-Phenotype (%): 51%
  Total Cell Count: 265
[5]
  Population Apoptotic (%): 30%
  Population Fragmented Nuclei (%): 9%
  Population Healthy Nuclei (%): 79%
  Population Hoechst High Intensity Objects (%): 6%
  Population Membrane Permeable-Phenotype (%): 0%
  Population Mitochondria Different-Phenotype (%): 24%
  Population Mitotic Cells (%): 69%
  Population Normal (%): 93%
  Population Pyknosed Nuclei (%): 10%
  Population Tubulin-Different-Phenotype (%): 21%
  Total Cell Count: 564
[6]
  Population Apoptotic (%): 31%
  Population Healthy Nuclei (%): 82%
  Population Hoechst High Intensity Objects (%): 5%
  Population Membrane Permeable-Phenotype (%): 1%
  Population Mitotic Cells (%): 68%
  Population Normal (%): 94%
  Population Pyknosed Nuclei (%): 8%
  Population Tubulin-Different-Phenotype (%): 11%
  Total Cell Count: 515
[7]
  Population Apoptotic (%): 34%
  Population Fragmented Nuclei (%): 6%
  Population Healthy Nuclei (%): 80%
  Population Hoechst High Intensity Objects (%): 6%
  Population Membrane Permeable-Phenotype (%): 0%
  Population Mitochondria Different-Phenotype (%): 53%
  Population Mitotic Cells (%): 66%
  Population Normal (%): 93%
  Population Pyknosed Nuclei (%): 13%
  Population Tubulin-Different-Phenotype (%): 49%
  Total Cell Count: 406
[8]
  Population Apoptotic (%): 60%
  Population Fragmented Nuclei (%): 10%
  Population Healthy Nuclei (%): 77%
  Population Hoechst High Intensity Objects (%): 16%
  Population Mitochondria Different-Phenotype (%): 70%
  Population Mitotic Cells (%): 39%
  Population Normal (%): 83%
  Population Pyknosed Nuclei (%): 12%
  Population Tubulin-Different-Phenotype (%): 39%
  Total Cell Count: 310
[9]
  Population Apoptotic (%): 21%
  Population Fragmented Nuclei (%): 11%
  Population Healthy Nuclei (%): 80%
  Population Hoechst High Intensity Objects (%): 2%
  Population Membrane Permeable-Phenotype (%): 1%
  Population Mitochondria Different-Phenotype (%): 13%
  Population Mitotic Cells (%): 78%
  Population Normal (%): 97%
  Population Pyknosed Nuclei (%): 7%
  Population Tubulin-Different-Phenotype (%): 12%
  Total Cell Count: 930
[10]
  Population Apoptotic (%): 34%
  Population Fragmented Nuclei (%): 13%
  Population Healthy Nuclei (%): 81%
  Population Mitochondria Different-Phenotype (%): 11%
  Population Mitotic Cells (%): 65%
  Population Pyknosed Nuclei (%): 5%
  Population Tubulin-Different-Phenotype (%): 8%
  Total Cell Count: 751
[11]
  Population Apoptotic (%): 38%
  Population Fragmented Nuclei (%): 12%
  Population Healthy Nuclei (%): 75%
  Population Hoechst High Intensity Objects (%): 4%
  Population Membrane Permeable-Phenotype (%): 0%
  Population Mitochondria Different-Phenotype (%): 49%
  Population Mitotic Cells (%): 61%
  Population Normal (%): 95%
  Population Pyknosed Nuclei (%): 11%
  Population Tubulin-Different-Phenotype (%): 35%
  Total Cell Count: 559
[12]
  Population Apoptotic (%): 53%
  Population Fragmented Nuclei (%): 14%
  Population Healthy Nuclei (%): 70%
  Population Hoechst High Intensity Objects (%): 11%
  Population Mitochondria Different-Phenotype (%): 50%
  Population Mitotic Cells (%): 46%
  Population Normal (%): 88%
  Population Pyknosed Nuclei (%): 15%
  Population Tubulin-Different-Phenotype (%): 38%
  Total Cell Count: 394

From ChEMBL document CHEMBL5058577, “EUbOPEN Chemogenomics Library 2 (Multiplex)” (2022)
